Measurements: PMC8866227 (Clinical Cancer Research, 2021)
Where two headings read alike, the source gives them in different places.

Experiments:
[1] = test system: lung metastatic osteosarcoma; assay: Clinical response; assay type: in vivo, dog; conditions: single agent toceranib, dogs with metastatic OS
CCL2 = assay: Plasma CCL2 concentration in treated dogs by ELISA; assay type: in vivo, dog; conditions: for dogs with posttreatment increases in plasma CCL2 / mean increase in plasma CCL2 above baseline: 10 mg/kg cohort
TGFβ = assay: Serum TGF-β concentrations in treated dogs; assay type: in vivo, dog; conditions: high losartan dose 10 mg/kg + toceranib
[2] = Systolic blood pressure monitoring in treated dogs; assay type: in vivo, dog; conditions: 1 and 10 mg/kg cohorts, repeated blood pressure measurements
[3] = Losartan plasma pharmacokinetics in dogs; assay type: in vivo, dog; conditions: for AUC(0-t) / Cmax: dog, plasma, po
human PBMCs [4] = assay: Transwell human PBMC migration to human OS cell line conditioned media; assay type: cell-based; conditions: 1 hour pretreatment, 10 μg/mL losartan
In short: (§1)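 Four human (THP-1, human PBMC) or four canine (canine PBMC) OS cell lines, kept in DMEM/10% FBS at 37°C and 5% CO2, supplied conditioned media as chemoattractant in transwell migration assays. Wells were run in technical triplicate or quadruplicate. […] Results are mean ± SD, one-way ANOVA with Tukey.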

[5] = test system: peripheral blood myeloid cells; assay: Peripheral blood total myeloid cell counts; assay type: in vivo, dog; conditions: week 4 posttreatment, low- and high-dose cohorts combined n=19
human PBMCs [6] = assay: RNA-seq differential gene expression of losartan-treated human PBMCs; assay type: cell-based; conditions: losartan 10 μg/mL 24 h vs control
In short: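 PBMCs from healthy male and female donors were Ficoll-isolated from EDTA blood and plated at 3e6/mL in RPMI, 10% FBS, penicillin/streptomycin and L-glutamine. […] Extracted RNA was sequenced. Counts were RUVr-normalized, differential expression was called by limma-voom/edgeR, and GSEA was run.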

THP-1 cells = assay: Transwell THP-1 monocyte migration to human OS cell line conditioned media; assay type: cell-based; conditions: 1 hour pretreatment, 10 μg/mL losartan
In short: as §1

[7] = test system: CCL2-directed monocyte migration; assay: Ex vivo CCL2-directed monocyte migration of PBMCs from treated dogs; assay type: in vivo, dog; conditions: for dogs with reduction of CCL2-mediated ex vivo monocyte migration from baseline: 10 mg/kg cohort
In short: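 Blood was drawn at baseline and at rechecks (days 7, 14, 28 in the 10 mg/kg cohort) and ACK-lysed within 1 h. Fresh PBMCs were assayed immediately for CCL2-directed transwell migration. Chemotactic index is the fold-change over negative-control wells, expressed as % of week 0.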

human PBMCs [8] = assay: Gene Set Enrichment Analysis; assay type: cell-based; conditions: losartan treated vs control PBMCs
CCL2–CCR2 signaling = conditions: independent of AT1R; cited from earlier work
[9] = test system: CCL2-directed migration of canine PBMCs; assay type: cell-based
lung metastatic burden = conditions: cited from earlier work

With `Cc1[nH]c(/C=C2\C(=O)Nc3ccc(F)cc32)c(C)c1C(=O)NCCN1CCCC1` [toceranib, toceranib phosphate] the “Clinical benefit rate (SD, PR, and CR)” value [1] was 18% and the “Progression-free survival, range” value [1] was 7 to 176 days.

With `CCCCc1nc(Cl)c(CO)n1Cc1ccc(-c2ccccc2-c2nn[nH]n2)cc1` [losartan] the “dogs with increases in plasma CCL2” value (CCL2; 1 mg/kg cohort, 2 weeks posttreatment) was “five of six”, the “dogs with posttreatment increases in plasma CCL2” value (CCL2; week 2) was 12 of 15 and the “mean increase in plasma CCL2 above baseline” value (CCL2; week 2) was 149.4%. The “dogs with posttreatment increases in plasma CCL2” value (CCL2; week 4) was 11 of 12, the “mean increase in plasma CCL2 above baseline” value (CCL2; week 4) was 186.3% and the “serum TGFβ posttreatment” value (TGFβ) was “no posttreatment changes”. The “hypotension associated with losartan treatment” value [2] was “no dogs experienced any significant hypotension”, the mean plasma concentration ([3]; 1 mg/kg oral cohort, OS dogs, ~6 h post dose) was 6.8 ng/mL and the AUC(0-t) ([3]; 2.5 mg/kg) was 303 ng·h/mL. For the same molecule, the Cmax ([3]; 2.5 mg/kg) was 76.7 ng/mL, the AUC(0-t) ([3]; 10 mg/kg) was 1580 ng·h/mL and the Cmax ([3]; 10 mg/kg) was 509 ng/mL. The “human PBMC migration to OS conditioned media” value (human PBMCs [4]) was “significant inhibited”, the “total peripheral blood myeloid cells (combined monocyte and neutrophil counts)” value [5] was “significant reduction” and the genes downregulated (human PBMCs [6]) was 27 genes. For the same molecule, the genes upregulated (human PBMCs [6]) was 32 genes, the “THP-1 migration to OS conditioned media” value (THP-1 cells) was “significant inhibited” and the “CCL2-mediated ex vivo monocyte migration following treatment” value ([7]; 1 mg/kg losartan cohort (+ toceranib), OS dogs) was “unexpectedly increased”. The “dogs with reduction of CCL2-mediated ex vivo monocyte migration from baseline” value (“dogs with reduction” for short) ([7]; week 1) was 7 of 14, the “dogs with reduction” value ([7]; week 2) was 8 of 15 and the “dogs with reduction” value ([7]; week 4) was 7 of 11. For the same molecule, the “pathways significantly (Padj < 0.05) downregulated by GSEA” value (human PBMCs [8]) was 409 pathways, the “monocyte recruitment, noncompetitive inhibition of CCL2–CCR2 signaling induced ERK1/2 activation” value (CCL2–CCR2 signaling) was “potently inhibits” and the “CCL2-directed migration of canine PBMCs, % of untreated positive control wells” value ([9]; losartan 100 ng/mL in vitro) was 42%. The “CCL2-directed migration of canine PBMCs, % of untreated positive control wells” value ([9]; losartan 10 μg/mL in vitro) was 12% and the “lung metastatic burden in mice” value (lung metastatic burden) was “significantly reduced”.
